Source: ChEMBL document CHEMBL4673227, “Development of Gleevec Analogues for Reducing Production of β-Amyloid Peptides through Shifting β-Cleavage of Amyloid Precursor Proteins” (J Med Chem, 2019)
Activity calls are given as the source filed them. The rule behind the calls is not given here.

Tests used:
[1] = Stability in human liver microsomes assessed as parent compound remaining level at 10 uM after 1 hrs by HPLC-MS/MS analysis; type: ADME, Microsome; conditions: read-out: Stabilty
[2] = Stability in mouse liver microsomes assessed as parent compound remaining level at 10 uM after 1 hrs by HPLC-MS/MS analysis; type: ADME, Microsome; conditions: read-out: Stabilty
[3] = Stability in mouse liver microsomes assessed as parent compound remaining level at 1 uM after 1 hrs by HPLC-MS/MS analysis; type: ADME, Microsome; conditions: read-out: Stabilty
[4] = Stability in human liver microsomes assessed as parent compound remaining level at 10 uM after 0.5 hrs by HPLC-MS/MS analysis; type: ADME, Microsome; conditions: read-out: Stabilty
[5] = Drug level in C57BL/6J mouse plasma at 50 mg/kg, ip measured after 4 hrs by LC-MS/MS analysis; type: ADME, organism-based
How it was run: (§1)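 Mesylate salts in water ([…], 125 μL) given i.p. at 50 or 150 mg/kg to 8-week-old male C57BL/6J mice. Brain and plasma harvested 4 h post-dose and snap-frozen. Brain homogenized and extracted twice with ethanol, plasma extracted with acetonitrile, both with internal standard. Drug quantified by LC-MS/MS; n = 3 or 4.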

[6] = Stability in human liver microsomes assessed as parent compound remaining level at 1 uM after 0.5 hrs by HPLC-MS/MS analysis; type: ADME, Microsome; conditions: read-out: Stabilty
[7] = Stability in mouse liver microsomes assessed as parent compound remaining level at 1 uM after 0.5 hrs by HPLC-MS/MS analysis; type: ADME, Microsome; conditions: read-out: Stabilty
[8] = Drug level in C57BL/6J mouse brain at 50 mg/kg, ip measured after 4 hrs by LC-MS/MS analysis; type: ADME, organism-based; conditions: read-out: Drug uptake; how it was run: as §1
[9] = Stability in human liver microsomes assessed as parent compound remaining level at 1 uM after 1 hrs by HPLC-MS/MS analysis; type: ADME, Microsome; conditions: read-out: Stabilty
[10] = Stability in mouse liver microsomes assessed as parent compound remaining level at 10 uM after 0.5 hrs by HPLC-MS/MS analysis; type: ADME, Microsome; conditions: read-out: Stabilty
[11] = Inhibition of beta secretase in mouse N2a695 cells assessed as reduction in A-beta 42 levels incubated for 5 hrs by ELISA; type: cell-based; conditions: N2a695, 5 h
How it was run: (§2)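 Mouse N2a695 cells (N2a overexpressing human APP695), grown in Opti-MEM/DMEM with 5% FBS and geneticin at 37 °C, 5% CO₂. Cells seeded overnight in 6-well plates, >95% confluent, then given fresh medium with compounds (2.5–10 μM, diluted from DMSO stocks) for 5 h. Secreted Aβ40/Aβ42 measured by ELISA or MSD ELISA against DMSO control; 2–3 experiments averaged.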

[12] = Toxicity in mouse N2a695 cells assessed as reduction in cell viability at 5 to 10 uM incubated for 5 hrs; type: cell-based; conditions: n2a695, 5 h, dose 5-10 µM
How it was run: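 N2a cells exposed to compounds at 10 μM for 5 h alongside the Aβ assay. Cell viability/density compared with DMSO control.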

N2a695 [13] = assay: Inhibition of beta secretase in mouse N2a695 cells assessed as reduction in A-beta 40 levels at 5 to 10 uM incubated for 5 hrs by ELISA; type: cell-based; conditions: dose 5-10 µM; how it was run: as §2
[14] = Inhibition of beta secretase in mouse N2a695 cells assessed as reduction in A-beta 40 levels incubated for 5 hrs by ELISA; type: cell-based; conditions: N2a695, 5 h; how it was run: as §2
N2a695 [15] = assay: Inhibition of beta secretase in mouse N2a695 cells assessed as reduction in A-beta 42 levels at 5 to 10 uM incubated for 5 hrs by ELISA; type: cell-based; conditions: dose 5-10 µM; how it was run: as §2
[16] = Drug level in C57BL/6J mouse plasma at 150 mg/kg, ip measured after 4 hrs by LC-MS/MS analysis; type: ADME, organism-based; how it was run: as §1
N2a [17] = assay: Inhibition of gamma secretase in mouse N2a cells expressing APP-C99 assessed as reduction of A-beta40 levels at 10 uM incubated for 5 hrs by MSD-ELISA relative to control; type: cell-based
How it was run: (§3)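 N2a cells transfected with plasmids for full-length APP695 or APP-C99. After 48 h, fresh medium with compounds (10 μM) added for 5 h. Supernatant Aβ40, Aβ42, sAPPα and sAPPβ measured by MSD ELISA against DMSO; BACE IV (2 μM) and DAPT (1 μM) run alongside.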

[18] = Drug level in C57BL/6J mouse brain at 150 mg/kg, ip measured after 4 hrs by LC-MS/MS analysis; type: ADME, organism-based; conditions: read-out: Drug uptake; how it was run: as §1
N2a [19] = assay: Inhibition of gamma secretase in mouse N2a cells expressing APP-C99 assessed as reduction of A-beta42 levels at 10 uM incubated for 5 hrs by MSD-ELISA relative to control; type: cell-based; how it was run: as §3
N2a [20] = assay: Inhibition of gamma secretase in mouse N2a cells expressing FL APP695 assessed as reduction of A-beta levels at 1 uM incubated for 5 hrs by MSD-ELISA; type: cell-based
N2a [21] = assay: Inhibition of beta secretase in mouse N2a cells expressing FL APP695 assessed as reduction of A-beta levels at 2 uM incubated for 5 hrs by MSD-ELISA
[22] = Drug level in brain of wild-type mouse at 50 mg/kg, po after 6 hrs by LC-MS/MS analysis; conditions: in vivo
[23] = Drug level in plasma of wild-type mouse at 50 mg/kg, po after 12 hrs by LC-MS/MS analysis; conditions: in vivo
[24] = Drug level in plasma of wild-type mouse at 50 mg/kg, po after 24 hrs by LC-MS/MS analysis; conditions: in vivo
[25] = Drug level in brain of wild-type mouse at 50 mg/kg, po after 12 hrs by LC-MS/MS analysis; conditions: in vivo
N2a695 [26] = assay: Inhibition of beta secretase in mouse N2a695 cells assessed as reduction in A-beta 42 levels at 10 uM incubated for 5 hrs by ELISA; type: cell-based; how it was run: as §2
N2a695 [27] = assay: Inhibition of beta secretase in mouse N2a695 cells assessed as reduction in A-beta 40 levels at 5 uM treated 1 hr after BACE IV treatment and further incubated for 5 hrs by ELISA; type: cell-based
How it was run: (§4)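 N2a695 cells pretreated with BACE IV for 1 h, then treated with compound plus BACE IV for 5 h. Secreted Aβ40 and Aβ42 measured by ELISA.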

Mus musculus [28] = assay: Inhibition of FA-soluble A-beta-40 levels in 2xTg AD mouse model at 100 mg/kg, po BID for 4 days and once daily on day 5 by ELISA; type: functional, organism-based; conditions: time 5.0 day
How it was run: (§5)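 2xTg AD females (APP Swedish/PS1ΔE9), 5 months old, n = 7 per group. 2a-mesylate 20 mg/mL in water with 0.1% methylcellulose, 100 mg/kg by gavage, or vehicle, twice daily 8 h apart for 4 days, then once on day 5. Euthanized 4 h after last dose. Left hemisphere homogenized in 1% Triton X-100 TBS (pH 7.4), then insoluble Aβ extracted with 70% formic acid and measured by ELISA.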

Mus musculus [29] = assay: Inhibition of FA-soluble A-beta-42 levels in 2xTg AD mouse model at 100 mg/kg, po BID for 4 days and once daily on day 5 by ELISA; type: functional, organism-based; how it was run: as §5
N2a695 [30] = assay: Inhibition of beta secretase in mouse N2a695 cells assessed as reduction in A-beta 42 levels at 5 uM treated 1 hr after BACE IV treatment and further incubated for 5 hrs by ELISA; type: cell-based; how it was run: as §4
[31] = Toxicity in mouse up to 150 mg/kg, po QD for 5 days; type: organism-based; conditions: in vivo, 120 h, time 5 day
How it was run: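 Wild-type mice given the compound by oral gavage, increasing amounts up to 150 mg/kg once daily for 5 days. Animals observed for signs of toxicity.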

Row | SMILES | concentration at 4 h [5] [nM] | concentration at 4 h [8] [ng/g] | IC50 [11] [µM] | IC50 [14] [µM] | Activity [12] | inhibition (N2a695 [13]) | inhibition (N2a695 [15]) | also measured
1 | Cc1ccc(NC(=O)c2ccc(CCN(C)C)cc2C(F)(F)F)cc1Nc1nccc(-c2cccnc2)n1 |  |  | > 5 | > 5 | Non-Toxic | Active | Active | concentration at 4 h [16]: 11600 nM; inhibition (N2a [17]): 25%; concentration at 4 h [18]: 60 ng/g; inhibition (N2a [19]): 25%
2 | C[C@H](NC(=O)Cc1cc(F)cc(F)c1)C(=O)N[C@H](C(=O)OC(C)(C)C)c1ccccc1 |  |  |  |  |  |  |  | inhibition (N2a [20]): Active; inhibition (N2a [21]): Active
3 | CS(=O)(=O)O.Cc1ccc(NC(=O)c2ccc(CCN(C)C)cc2)cc1Nc1nccc(-c2cccnc2)n1 |  |  |  |  |  |  |  | Drug uptake [22]: Active; Drug uptake [23]: Active; Drug uptake [24]: Not Active; Drug uptake [25]: Not Active
4 | CNCCc1ccc(C(=O)Nc2ccc(C)c(Nc3nccc(-c4cccnc4)n3)c2)cc1 |  |  |  |  |  |  |  | inhibition (N2a695 [26]): Active
5 | Cc1ccc(NC(=O)c2ccc(CCN(C)C)cc2)cc1Nc1nccc(-c2cccnc2)n1 [listing 1 of 2 here] |  |  |  |  |  | Active | Active | inhibition (N2a695 [27]): Active; inhibition (Mus musculus [28]): Active; inhibition (Mus musculus [29]): Active; inhibition (N2a695 [30]): Active
6 | Cc1ccc(NC(=O)c2ccc(CCN)cc2)cc1Nc1nccc(-c2cccnc2)n1 |  |  |  |  |  |  |  | inhibition (N2a695 [26]): Active

The next lines start with results.

Row | concentration at 4 h [5] [nM] | concentration at 4 h [8] [ng/g] | IC50 [11] [µM] | IC50 [14] [µM] | SMILES | Activity [12] | inhibition (N2a695 [13]) | inhibition (N2a695 [15]) | also measured
7 | 100 | < 1 |  |  | CS(=O)(=O)O.Cc1ccc(NC(=O)c2ccc(CN3CCN(C)CC3)cc2)cc1Nc1nccc(-c2cccnc2)n1 [IMATINIB MESYLATE] |  |  |  | remaining at 1 h, 10 µM [1]: 66.4%; remaining at 1 h, 10 µM [2]: 5.1%; remaining at 1 h, 1 µM [3]: 1.7%; remaining at 0.5 h, 10 µM [4]: 95.4%; remaining at 0.5 h, 1 µM [6]: 40.4%; remaining at 0.5 h, 1 µM [7]: 7.3%; remaining at 1 h, 1 µM [9]: 15.9%; remaining at 0.5 h, 10 µM [10]: 22.5%
8 | 1000 | 21 | > 5 | > 5 | Cc1ccc(NC(=O)c2ccc(N3CCN(C)CC3)cc2)cc1Nc1nccc(-c2cccnc2)n1 | Non-Toxic | Active | Active | 
9 |  | 127 | > 5 | > 5 | Cc1ccc(NC(=O)c2ccc(C3CCN(C)CC3)cc2)cc1Nc1nccc(-c2cccnc2)n1 | Non-Toxic | Active | Active | 
10 | 2300 | 39 | > 5 | > 5 | Cc1ccc(NC(=O)c2ccc(C3CCCN(C)C3)cc2)cc1Nc1nccc(-c2cccnc2)n1 (configuration not stated) | Non-Toxic | Active | Active | 
11 | 2500 | 27 | > 5 | > 5 | Cc1ccc(NC(=O)c2ccc(CCN(C)C)cc2)cc1Nc1nccc(-c2cccnc2)n1 [listing 2 of 2 here] | Non-Toxic |  |  | remaining at 1 h, 10 µM [1]: 56.5%; remaining at 1 h, 10 µM [2]: 2.3%; remaining at 1 h, 1 µM [3]: 1.3%; remaining at 0.5 h, 10 µM [4]: 77.1%; Activity [31]: Non-Toxic; remaining at 0.5 h, 1 µM [6]: 61.9%; remaining at 0.5 h, 1 µM [7]: 7.9%; remaining at 1 h, 1 µM [9]: 29.2%; remaining at 0.5 h, 10 µM [10]: 15.1%
